Test results published in ChEMBL document CHEMBL1148326, “Chemometric studies on the bactericidal activity of quinolones via an extended VolSurf approach” (2004).

Legend:
Assay type in all cases: functional
[1] = system: Enterococcus faecalis; test: Antibacterial activity was evaluated against Enterococcus faecalis
How it was run: (§1)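 MIC against aerobic bacteria, measured at Bayer AG, by standard agar dilution or broth microdilution per NCCLS M7-A5 guidelines. MIC taken as lowest concentration visibly inhibiting growth after in vitro incubation, read when untreated culture growth becomes visible; expressed as log 1/C.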

[2] = system: Escherichia coli; test: Antibacterial activity was evaluated against Escherichia coli; how it was run: as §1
[3] = system: Pseudomonas aeruginosa; test: Antibacterial activity was evaluated against Pseudomonas aeruginosa; how it was run: as §1
[4] = system: Staphylococcus aureus; test: Antibacterial activity was evaluated against Staphylococcus aureus; how it was run: as §1
[5] = system: Enterococcus faecalis; test: Antibacterial activity evaluated against Enterococcus faecalis; how it was run: as §1

COc1c(N2C[C@@H]3CCCN[C@@H]3C2)c(F)cc2c(=O)c(C(=O)O)cn(C3CC3)c12 [MOXIFLOXACIN]
Log 1/C [1]: 6.55
Log 1/C [2]: 7.46
Log 1/C [3]: 5.64
Log 1/C [4]: 7.16

C[C@@]12CN(c3c(F)cc4c(=O)c(C(=O)O)cn(C5C[C@@H]5F)c4c3F)C[C@@H]1CCCN2 (some centres not stated)
Log 1/C [1]: 6.86
Log 1/C [2]: 7.46
Log 1/C [3]: 6.25
Log 1/C [4]: 7.16

O=C(O)c1cn(C2CC2)c2cc(N3C[C@@H]4CCCN[C@@H]4C3)c(F)cc2c1=O
Log 1/C [5]: 6.21
Log 1/C [2]: 7.12
Log 1/C [3]: 5.92
Log 1/C [4]: 7.12

CN1CCN(c2cc3c(c(Cl)c2F)c(=O)c(C(=O)O)cn3C2CC2)CC1
Log 1/C [5]: 5.88
Log 1/C [2]: 7.1
Log 1/C [3]: 5.28
Log 1/C [4]: 6.48

O=C(O)c1cn(C2CC2)c2c([N+](=O)[O-])c(N3CCOCC3)c(F)cc2c1=O
Log 1/C [5]: 4.67
Log 1/C [2]: 5.58
Log 1/C [3]: 3.77
Log 1/C [4]: 5.58

CO/N=C/Cn1cc(C(=O)O)c(=O)c2cc(F)c(N3CCN(C)CC3)c(F)c21
Log 1/C [5]: 3.49
Log 1/C [2]: 5.29
Log 1/C [3]: 4.39
Log 1/C [4]: 4.39

COc1c(N2CC3=C(CN(C)CC3)C2)c(F)cc2c(=O)c(C(=O)O)cn(C3CC3)c12
Log 1/C [5]: 6.52
Log 1/C [2]: 6.84
Log 1/C [3]: 5.32
Log 1/C [4]: 6.84

CCOc1c(F)cc2c(=O)c(C(=O)O)cn(C(C)(C)CF)c2c1Cl
Log 1/C [5]: 4.05
Log 1/C [2]: 4.35
Log 1/C [3]: 3.45
Log 1/C [4]: 4.95

CCn1cc(C(=O)O)c(=O)c2cc(F)c(N3CCNC(C)C3)c(F)c21 (configuration not stated) [LOMEFLOXACIN]
Log 1/C [5]: 5.24
Log 1/C [2]: 7.07
Log 1/C [3]: 5.85
Log 1/C [4]: 5.85

CCn1cc(C(=O)O)c(=O)c2cc(F)c(N3CCN(C)CC3)cc21 [PEFLOXACIN]
Log 1/C [5]: 5.52
Log 1/C [2]: 7.05
Log 1/C [3]: 5.82
Log 1/C [4]: 6.12

O=C(O)c1cn(-c2ccc(F)cc2F)c2nc(N3C[C@@H]4CCCN[C@@H]4C3)c(F)cc2c1=O
Log 1/C [5]: 6
Log 1/C [2]: 7.5
Log 1/C [3]: 5.09
Log 1/C [4]: 6.59

C[C@H]1COc2c(N3C[C@H]4CCCN[C@H]4C3)c(F)cc3c(=O)c(C(=O)O)cn1c23
Log 1/C [5]: 5.89
Log 1/C [2]: 6.19
Log 1/C [3]: 5.29
Log 1/C [4]: 5.89

C#Cc1c(N2C[C@@H]3CCCN[C@@H]3C2)c(F)cc2c(=O)c(C(=O)O)cn(C3CC3)c12
Log 1/C [5]: 7.7
Log 1/C [2]: 7.7
Log 1/C [3]: 5.9
Log 1/C [4]: 7.7

CC(=O)N1CCC[C@H]2CN(c3c(F)cc4c(=O)c(C(=O)O)cn(C5CC5)c4c3Cl)C[C@H]21
Log 1/C [5]: 5.65
Log 1/C [2]: 5.35
Log 1/C [3]: 3.84
Log 1/C [4]: 5.95

CNn1cc(C(=O)O)c(=O)c2cc(F)c(N3CCN(C)CC3)cc21 [AMIFLOXACIN]
Log 1/C [5]: 4.92
Log 1/C [2]: 6.75
Log 1/C [3]: 5.83
Log 1/C [4]: 5.52

CC1CN(c2c(F)cc3c(=O)c(C(=O)O)cn(C4CC4)c3c2Cl)CC(C)N1 (configuration not stated)
Log 1/C [5]: 5.93
Log 1/C [2]: 7.16
Log 1/C [3]: 5.63
Log 1/C [4]: 6.54

CN1Cc2csc3c(C(=O)O)c(=O)c4cc(F)c(N5CCNCC5)c1c4n23
Log 1/C [5]: 6.49
Log 1/C [2]: 7.11
Log 1/C [3]: 5.89
Log 1/C [4]: 6.81

O=C(O)c1cn(C2CC2)c2c(F)c(N3Cc4cccnc4C3)c(F)cc2c1=O
Log 1/C [5]: 7.73
Log 1/C [2]: 6.53
Log 1/C [3]: 5.02
Log 1/C [4]: 7.44
